{"data": "Results pooled from the literature", "target": "Tyrosine-protein kinase receptor TYRO3 (TYRO3, Homo sapiens, UniProt Q06418)", "Sequence (Q06418 41-890, as in one of the studies)": "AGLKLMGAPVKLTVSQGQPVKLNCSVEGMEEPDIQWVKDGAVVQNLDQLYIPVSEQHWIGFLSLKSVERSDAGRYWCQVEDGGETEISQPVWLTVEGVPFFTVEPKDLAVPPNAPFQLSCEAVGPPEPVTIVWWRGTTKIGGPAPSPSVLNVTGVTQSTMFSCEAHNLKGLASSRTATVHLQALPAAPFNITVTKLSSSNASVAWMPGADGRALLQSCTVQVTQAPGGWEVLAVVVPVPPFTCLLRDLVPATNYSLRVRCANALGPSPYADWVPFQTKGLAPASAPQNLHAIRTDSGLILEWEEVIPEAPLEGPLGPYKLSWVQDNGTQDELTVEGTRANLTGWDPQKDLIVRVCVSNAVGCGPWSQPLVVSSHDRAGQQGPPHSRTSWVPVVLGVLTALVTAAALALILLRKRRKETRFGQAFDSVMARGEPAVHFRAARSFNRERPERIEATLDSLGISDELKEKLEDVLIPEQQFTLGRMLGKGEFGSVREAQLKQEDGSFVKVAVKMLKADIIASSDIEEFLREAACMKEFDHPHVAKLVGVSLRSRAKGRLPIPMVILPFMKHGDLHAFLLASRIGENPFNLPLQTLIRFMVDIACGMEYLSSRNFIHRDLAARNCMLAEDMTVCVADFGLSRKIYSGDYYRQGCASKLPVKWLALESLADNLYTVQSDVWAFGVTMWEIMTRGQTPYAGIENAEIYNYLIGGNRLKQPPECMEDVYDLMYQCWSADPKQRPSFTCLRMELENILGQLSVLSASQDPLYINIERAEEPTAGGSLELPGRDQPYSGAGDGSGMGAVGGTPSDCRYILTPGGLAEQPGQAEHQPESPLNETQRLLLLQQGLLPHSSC"}
{"SMILES": "Cc1ccc(Nc2nccc(N(C)c3ccc4c(C)n(C)nc4c3)n2)cc1S(N)(=O)=O", "assay": "cell-free assay", "setting": "0.3 µM", "endpoint": "inhibition", "value": "26%"}
{"SMILES": "COc1cc(Cl)c(C(=O)N[C@@H](CN[C@H]2CC[C@@H](N)CC2)Cc2ccc(C#N)cc2)cc1-c1ccc(CN[C@H](C)c2ccc(C)cc2)o1", "assay": "enzyme activity, inhibitor", "setting": "1 µM", "endpoint": "remaining activity", "value": "85%"}
{"SMILES": "CCOc1cc(-c2nncn2C)ccc1Nc1ncc2cc(C)nc(NCC(C)(C)C)c2n1", "assay": "enzyme activity, inhibitor, FRET", "setting": "1 µM", "endpoint": "inhibition", "value": "19%"}
{"SMILES": "Cn1c2c(c3ccc(Cl)c(Cl)c31)C(C#N)C1(CCN(C(=O)OC(C)(C)C)CC1)NC2=O (racemic)", "assay": "thermal stability, DSF", "setting": "10 µM", "endpoint": "ΔTm", "value": "0 °C"}
{"SMILES": "CC1CCCN1c1nccc(-c2cnn3ncccc23)n1 (centres unmarked)", "assay": "binding", "setting": "1 µM", "endpoint": "remaining binding", "value": "79%"}
{"SMILES": "Cc1ccc(C(=O)NCc2ccsc2)cc1C#Cc1cn(C(C)C)c2ncnc(N)c12", "assay": "enzyme activity, inhibitor", "setting": "1 µM", "endpoint": "activity vs control", "value": "89%"}
{"SMILES": "O=C(Nc1cnn(-c2csc(C(=O)NC3COC3)c2)c1)Nc1c(F)cccc1Cl", "assay": "enzyme activity, inhibitor", "setting": "5 µM", "endpoint": "remaining activity", "value": "68.4%"}
{"SMILES": "CCCS(=O)(=O)Nc1ccc(F)c(C(=O)c2c[nH]c3ncc(-c4ccc(Cl)cc4)cc23)c1F", "assay": "enzyme activity, inhibitor", "setting": "1 µM", "endpoint": "inhibition", "value": "< 10%"}
{"SMILES": "O=C(N1CCS(=O)(=O)CC1)N1C[C@H](c2ccc(OC(F)(F)F)cc2)C[C@H](c2nc(C3CC3)no2)C1", "assay": "cell-free assay, competition with immobilised ligand", "setting": "1 µM", "endpoint": "remaining binding", "value": "98%"}
{"SMILES": "COc1cc2nccc(Oc3ccc(NC(=O)c4c5n(n(-c6ccc(F)cc6)c4=O)CCCC5)cc3)c2cc1OC", "assay": "enzyme activity, inhibitor", "setting": "0.1 µM", "endpoint": "inhibition", "value": "71%"}
{"SMILES": "CCN(CC)CCNC(=O)c1c(C)[nH]c(/C=C2\\C(=O)Nc3ccc(F)cc32)c1C", "assay": "cell-free assay", "setting": "0.3 µM", "endpoint": "inhibition", "value": "72%"}
{"SMILES": "COc1cc2ncnc(Nc3ccc(Oc4ccccc4)cc3C)c2cc1OC", "assay": "enzyme activity, inhibitor", "setting": "1 µM", "endpoint": "inhibition", "value": "70%"}
{"SMILES": "CC(C)(C)c1nc2c(s1)c1nc(N)ncc1c1ccc(NS(=O)(=O)c3c(F)cccc3F)c(F)c12", "assay": "enzyme activity, inhibitor, radiometric", "setting": "1 µM", "endpoint": "remaining activity", "value": "91%"}
{"SMILES": "Cc1cc(NC(=O)c2cccc3cc(-c4cccc5[nH]nc(N)c45)ccc23)ccc1F", "assay": "enzyme activity, inhibitor", "setting": "0.1 µM", "endpoint": "activity vs control", "value": "99%"}
{"SMILES": "Oc1cccc(-c2nc(N3CCOCC3)c3oc4ncccc4c3n2)c1", "assay": "cell-free assay", "setting": "0.5 µM", "endpoint": "remaining signal", "value": "102%"}
{"SMILES": "CCC(=O)N[C@H]1CC[C@@H](C(=O)N(C)c2ccc(-c3nc4ccccc4o3)cc2)C1", "assay": "cell-free assay, competition with immobilised ligand", "setting": "1 µM", "endpoint": "remaining binding", "value": "92%"}
{"SMILES": "O=C1NC(=O)c2cc(Nc3ccc(F)cc3)c(Nc3ccc(F)cc3)cc21", "assay": "cell-free assay", "setting": "0.5 µM", "endpoint": "remaining signal", "value": "94.8%"}
{"SMILES": "CCCOc1ccc([C@@H]2[C@@H](C(=O)O)[C@H](c3ccc4c(c3)OCO4)CN2CC(=O)Nc2c(CC)cccc2CC)cc1", "assay": "cell-free assay, competition with immobilised ligand", "setting": "1 µM", "endpoint": "remaining binding", "value": "94%"}
{"SMILES": "CC/C(=N\\NC(=O)NCc1cccc(O)c1)c1ccc(O)c(C)c1O", "assay": "enzyme activity, inhibitor", "setting": "0.1 µM", "endpoint": "inhibition", "value": "2.7%"}
{"SMILES": "Nc1cnc(N2CCc3cc(S(=O)(=O)Nc4c(F)cc(Cl)cc4F)cc(N4CCCC4=O)c32)nc1", "assay": "cell-free assay, competition with immobilised ligand", "setting": "1 µM", "endpoint": "remaining binding", "value": "100%"}
{"SMILES": "Cc1ccc(NC(=O)c2ccc(C)c(C(F)(F)F)c2)cc1C#Cc1nn(C2CCC(O)CC2)c2ncnc(N)c12 (centres unmarked)", "assay": "cell-free assay", "setting": "10 µM", "endpoint": "remaining signal", "value": "2%"}
{"SMILES": "CCCCN(CCCC)C(=O)CN1C[C@@H](c2cc(OC)c3c(c2)OCO3)[C@H](C(=O)O)[C@H]1CC(C)(C)CCC", "assay": "cell-free assay, competition with immobilised ligand", "setting": "1 µM", "endpoint": "remaining binding", "value": "97.1%"}
{"SMILES": "CC(C)(O)[C@H]1CC[C@H](Nc2ccc3ncc(-c4cccc(C(F)(F)F)c4)n3n2)CC1", "assay": "enzyme activity, inhibitor", "setting": "1 µM", "endpoint": "remaining activity", "value": "22.3%"}
{"SMILES": "Cn1cc(Cl)c2c(Oc3c(F)cc(Nc4cc(Cl)nc(N)n4)cc3F)ccnc21", "assay": "cell-free assay, competition with immobilised ligand", "setting": "0.1 µM", "endpoint": "remaining binding", "value": "80%"}
{"SMILES": "Cn1c2c(Cl)c(Cl)ccc2c2cc(N)[nH]c(=O)c21", "assay": "thermal stability, DSF", "setting": "10 µM", "endpoint": "ΔTm", "value": "1.1 °C"}
{"SMILES": "O=C1CCc2cc(Nc3cc(OC4CCOCC4)c([N+](=O)[O-])cc3Cl)ccc2N1", "assay": "cell-free assay, competition with immobilised ligand", "setting": "1 µM", "endpoint": "remaining binding", "value": "100%"}
{"SMILES": "Cn1c2c(c3ccc(Cl)c(Cl)c31)C(C#N)C1(CCNCC1)NC2=O (racemic)", "assay": "thermal stability, DSF", "setting": "10 µM", "endpoint": "ΔTm", "value": "-0.4 °C"}
{"SMILES": "COc1cccc(CNC(=O)c2nc3scc(COCc4ccc(C(=O)O)cc4)c3c(=O)[nH]2)c1", "assay": "cell-free assay, competition with immobilised ligand", "setting": "1 µM", "endpoint": "remaining binding", "value": "100%"}
{"SMILES": "CCN(CC)c1ccc(C2=NNC(=O)CC2C)cc1[N+](=O)[O-] (centres unmarked)", "assay": "enzyme activity, inhibitor", "setting": "10 µM", "endpoint": "remaining activity", "value": "95%"}
